The source of these data is ChEMBL document CHEMBL1137535, “Structure-activity relationship of antileishmanials neolignan analogues” (2007).

The subject of assay [1] is Leishmania donovani. Description: Antileishmanial activity against Leishmania donovani LD-1/MHOM/SD/00-1S in mouse peritoneal macrophages at 80 ug/mL after 48 hrs relative to control. The format is functional. The method, boiled down: (§1)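 BALB/c peritoneal macrophages, 2 · 10⁵ cells per chamber in DMEM, held 2 h at 37 °C in 4% CO₂/air. They were then infected for 4 h with 8 · 10⁵ stationary-phase promastigotes in DMEM with 5% heat-inactivated FCS and antibiotics. After washing off free parasites, compound was added in quadruplicate for 48 h. Monolayers were methanol-fixed and Giemsa-stained, and amastigotes counted per 200 cells. Result is % growth inhibition versus untreated controls.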

For assay [2], the system named is Leishmania amazonensis. Description: Antileishmanial activity against Leishmania amazonensis MHOM/BR/75-josefa in mouse peritoneal macrophages at 80 ug/mL after 48 hrs relative to control. The format is functional. Put shortly:
as §1

Assay [3] can be described thus: (§2) Toxicity against BALB/c mouse macrophages assessed as cell viability. The format is functional, Macrophage. Also on record: concentration or dose not given beside the values.
For assay [4], the system named is Macrophage. Described as §2. The format is functional. Also noted: concentration or dose not given beside the values.
The nature of assay [5]: Toxicity against BALB/c mouse macrophages assessed as disrupted cells. The format is functional, Macrophage.

On to `CC(Sc1ccc(N)cc1)C(=O)c1ccccc1` (configuration not stated), for which the inhibition (as a rule, how much of the control response was suppressed) at 80 µg/mL in assay [1] was found to be 28.8%; in assay [2], 0%. Also, in assay [3], the Activity is greater than 80%.

As to MEGLUMINE ANTIMONATE, the values for the inhibition in assay [1] and in assay [2] were 26% and 28.2%, respectively. Further, the Activity in assay [4] is greater than 80%.

As for `CSc1ccccc1OCC(=O)c1ccc(Cl)cc1`, the inhibition at 80 µg/mL in assay [1] was 5.8%; in assay [2], 8.8%. Further, the Activity in assay [3] is reported as greater than 80%.

As for `COc1ccc(C(=O)C(C)Oc2c(OC)cccc2OC)cc1OC` (configuration not stated), the inhibition at 80 µg/mL in assay [1] amounted to 49.9%; in assay [2], 37.9%. The Activity in assay [3] is greater than 80%.

Take `COc1ccc(C(=O)COc2ccc(Cl)cc2)cc1OC`: the inhibition at 80 µg/mL was 0% in assay [1] and 17.7% in assay [2]. For the same compound, the Activity in assay [3] is given as greater than 80%.

As for `COc1ccc(C(=O)C(C)Sc2ccc(C)cc2)cc1OC` (configuration not stated), the inhibition at 80 µg/mL in assay [1] and in assay [2] was 100% in each case.

As to `C[C@H](Sc1ccc(Cl)cc1)[C@H](O)c1ccccc1` (relative stereo), the figures for the inhibition at 80 µg/mL in assay [1] and in assay [2] were 45.2% and 50.6%, respectively. Moreover, in assay [3], the Activity is given as greater than 80%.

For `CC(C(=O)c1ccccc1)S(=O)(=O)c1ccc(Cl)cc1` (configuration not stated), the inhibition at 80 µg/mL in assay [1] and in assay [2] was 0% each time. For the same compound, the Activity in assay [3] was greater than 80%.

Take `CC(=O)O[C@H](c1ccccc1)[C@H](C)Sc1ccc(Cl)cc1` (relative stereo): the inhibition at 80 µg/mL in assay [1] and in assay [2] was 0% throughout. In addition, in assay [3], the Activity was greater than 80%.

Consider `O=C(CSc1ccc(Cl)cc1)c1ccccc1`, for which the inhibition at 80 µg/mL is 37.2% in assay [1] and 38.8% in assay [2]. Further, in assay [3], the Activity is reported as greater than 80%.

Turning to `Cc1ccc(SC(C)C(=O)c2ccccc2)cc1` (configuration not stated), the Activity in assay [5] is reported as greater than 80%.

As for `CC(Sc1ccccc1)C(=O)c1ccccc1` (configuration not stated), the inhibition at 80 µg/mL in assay [1] is 70.2%; in assay [2], 78.1%. Besides, the Activity in assay [3] is recorded as greater than 80%.

As to `C/C=C/c1ccc(OC(C)C(=O)c2ccc(OC)c(OC)c2)c(OC)c1` (configuration not stated), the inhibition at 80 µg/mL in assay [1] came out at 50%; in assay [2], 34.2%. For the same compound, the Activity in assay [3] is listed as greater than 80%.

For `COc1ccc(C(=O)C(C)Sc2ccccc2)cc1OC` (configuration not stated), in assay [5], the Activity was greater than 80%.

For the compound `COc1ccc(C(=O)C(C)Sc2ccc(Cl)cc2)cc1OC` (configuration not stated), the inhibition at 80 µg/mL was determined as 22% in assay [1] and 63.3% in assay [2]. Moreover, the Activity in assay [3] is greater than 80%.

Consider `O=C(COc1ccccc1)c1ccccc1`, for which the inhibition at 80 µg/mL in assay [1] worked out at 40%; in assay [2], 44%. The Activity in assay [3] is listed as greater than 80%.

For `COc1ccc(C(=O)C(C)Sc2ccc(N)cc2)cc1OC` (configuration not stated), the Activity in assay [5] was greater than 80%.

Take `O=C(CSc1ccc(Cl)cc1)c1ccc(Cl)cc1`: the inhibition at 80 µg/mL is 0% in assay [1] and 50.5% in assay [2]. Also, the Activity in assay [3] is on record as greater than 80%.

In the case of `COc1ccc(C(=O)C(C)S(=O)(=O)c2ccc(C)cc2)cc1OC` (configuration not stated), the values for the inhibition at 80 µg/mL in assay [1] and in assay [2] were 0% and 7%, respectively. In addition, the Activity in assay [3] was greater than 80%.

Consider `COc1ccc([C@@H](O)[C@H](C)Sc2ccc(Cl)cc2)cc1OC` (relative stereo), for which the inhibition at 80 µg/mL was determined as 0% in assay [1] and 36.1% in assay [2]. The Activity in assay [3] was greater than 80%.

`COc1ccc([C@@H](O)[C@H](C)Sc2ccc(C)cc2)cc1OC` (relative stereo): the inhibition at 80 µg/mL in assay [1] stood at 0%; in assay [2], 40.6%. Moreover, in assay [3], the Activity was greater than 80%.

As to `CC(C(=O)c1ccccc1)[S+]([O-])c1ccc(Cl)cc1` (configuration not stated), the inhibition at 80 µg/mL came to 0% in assay [1] and 20.7% in assay [2]. Also, the Activity in assay [3] is reported as greater than 80%.

On to `CC(Sc1ccc(Cl)cc1)C(=O)c1ccccc1` (configuration not stated), for which the inhibition at 80 µg/mL came out at 94.1% in assay [1] and 100% in assay [2]. In assay [3], the Activity is reported as greater than 80%.
